# Bioassay records (PubChem)
# APJ ag = agonists of human apelin receptor APJ, primary screen, CHO-K1 cells, PathHunter beta-arrestin, luminescence | P35414 | 0% DMSO wells, 100% apelin | activation, % at 20 µM | hit rate 0.11% among 330,000 | AID 2520, 2010;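 active = activation more than six SD over the plate average, tested at 20 µM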;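 also: 0% = DMSO alone and 100% = apelin-13 at 10 nM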
#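 Material: CHO-K1 APJ beta-arrestin complementation cell line; Input: cell density 1000 per well; Incubation: compound stimulation 90 min at 25 °C, detection 60 min; Signal: luminescence from split beta-galactosidase complementation, Galacton Star/Emerald II substrate; Controls: DMSO-only wells as negative, 10 nM Apelin-13 as positive control.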
# APJ antag = antagonists of human apelin receptor APJ, primary screen, CHO-K1 cells, beta-arrestin complementation, luminescence | P35414 | inhibition, % at 20 µM | hit rate 0.32% among 330,000;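 active = inhibition above about 40% at 20 µM, limit read from the data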;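 also: cells challenged with 10 nM apelin-13 agonist together with compound; plate controls were apelin-13 plus DMSO wells for no effect and DMSO wells lacking apelin-13 for full effect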
# PfG6PD inh = PfG6PD enzyme inhibitors, primary screen, biochemical, fluorescence intensity, uHTS | glucose-6-phosphate dehydrogenase-6-phosphogluconolactonase (Plasmodium falciparum 3D7) | inhibition, % at 20 µM | AID 504690, 2011 | hit rate 0.78% among 350,000 | PfGluPho enzyme, NADPH resazurin-diaphorase fluorescence;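 active = inhibition reaching at least a set limit at 20 µM in the primary screen, cut at about 59% in these data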;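 also: 0% = DMSO wells with substrate and 100% = DMSO wells lacking glucose-6-phosphate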
# CCR6 antagonist = CCR6 receptor antagonists, primary screen, cell-based, CHO-K1, luminescence, beta-arrestin, uHTS; CHO-K1 CCR6 PathHunter beta-arrestin, CCL20-stimulated; C-C chemokine receptor type 6 (Homo sapiens), P51684; AID 493098, 2011; hit rate 0.49% among 340,000; inhibition, % at 20 µM;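 active = compounds whose inhibition of the agonist-driven luminescence signal at 20 µM reaches about 50%, limit read from the data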;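 also: cells stimulated with CCL20 at 14 nM final; plate controls were DMSO with CCL20 for no effect and DMSO without agonist for full effect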
# B2AR ag = beta2AR agonists driving receptor internalization, primary screen, cell-based, FAP fluorogen, flow cytometry | Beta-2 adrenergic receptor (Homo sapiens), P07550 | Am2.2-beta2AR cells | response, % (no concentration beside the values) | hit rate 0.43% among 340,000 | AID 504454, 2011;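 active = response above a set limit, near 3 SD of response in nonfluorescent compounds, cut at about 42% in these data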
# Target sequence (P07550 whole entry, looked up): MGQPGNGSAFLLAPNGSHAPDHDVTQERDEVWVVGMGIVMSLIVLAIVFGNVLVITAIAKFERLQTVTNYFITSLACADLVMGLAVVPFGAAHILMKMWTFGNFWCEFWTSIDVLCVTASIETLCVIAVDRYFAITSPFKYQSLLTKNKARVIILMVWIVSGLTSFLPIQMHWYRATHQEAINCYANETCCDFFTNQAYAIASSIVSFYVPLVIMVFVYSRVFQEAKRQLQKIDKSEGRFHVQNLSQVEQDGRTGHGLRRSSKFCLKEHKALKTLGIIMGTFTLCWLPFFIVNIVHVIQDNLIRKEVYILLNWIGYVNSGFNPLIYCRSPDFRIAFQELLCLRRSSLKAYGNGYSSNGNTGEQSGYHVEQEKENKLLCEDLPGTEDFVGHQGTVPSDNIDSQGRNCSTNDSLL
# CXCR6 block = CXCR6 receptor inhibitors, primary screen, cell-based, beta-arrestin, luminescence, CHO-K1 PathHunter, 1536-well; C-X-C chemokine receptor type 6 (Homo sapiens), O00574; AID 602244, 2012; inhibition, % at 20 µM; hit rate 0.36% among 360,000; in the data active = inhibition above about 34%, passing the limit was not always enough;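 also: antagonist mode with CXCL16 agonist at 10 nM final; 0% = 10 nM CXCL16 with DMSO and 100% = unstimulated wells without agonist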
# PfG6PD confirm = PfG6PD inhibitors, hit retest, confirmation, biochemical, fluorescence intensity, single concentration; shares compounds with PfG6PD inh; recombinant PfGluPho, NADPH-diaphorase-resazurin fluorescence; inhibition, % at 20 µM; hit rate 34% among 2,400;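 active = inhibition of at least 50% at 20 µM in any single replicate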;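 also: 0% = DMSO with substrate and 100% = DMSO lacking glucose-6-phosphate substrate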
# Diaphorase 10uM = diaphorase inhibitors and chemical oxidizers, confirmation, counter-screen for P. falciparum G6PD inhibitor project, biochemical, fluorescence intensity, 10 µM NADPH. shares compounds with PfG6PD inh. hit rate 39% among 820. inhibition, % at 20 µM. diaphorase-coupled resazurin reduction, NADPH 10 uM. AID 504862, 2011;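 active = average inhibition reaching 50% or more with the compound at 20 µM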;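 also: resorufin red fluorescence formed as diaphorase reduces resazurin using NADPH; 0% = DMSO with enzyme and 100% = DMSO without enzyme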
# Diaph ctr 30uM = diaphorase inhibitors and chemical oxidizers, confirmation, counter-screen for P. falciparum G6PD inhibitor project, biochemical, fluorescence intensity, 30 µM NADPH. shares compounds with PfG6PD inh. Diaphorase/resazurin coupled assay, resorufin fluorescence. inhibition, % at 20 µM. hit rate 29% among 820. AID 504863, 2011;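 active = inhibition averaging 50% or more, tested at 20 µM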;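 also: 0% = DMSO with enzyme and 100% = DMSO wells lacking diaphorase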
# Numbers without * were called inactive; · = no result shown. Sampled rows, rich in hits. Any-hit rate of the full collection: about 1.7%.
SMILES,APJ ag,APJ antag,PfG6PD inh,CCR6 antagonist,B2AR ag,CXCR6 block,PfG6PD confirm,others
O=C(N/N=C/c1cccc([N+](=O)[O-])c1)C(=O)N1CCCCCC1,-7,13,80*,8,-1,-12,58*,Diaphorase 10uM=60*;Diaph ctr 30uM=47
CC(C)c1nnc(NC(=O)c2cc3ccccc3o2)s1,-3,15,66*,5,3,-4,54*,Diaphorase 10uM=35;Diaph ctr 30uM=10
CC(C)C1Cc2[nH]c(=S)[nH]c(=O)c2C(c2ccc(Cl)cc2)O1 (stereo unspecified),·,·,·,·,·,-3,·,
CC(C)Sc1cc(Cl)nc(NC(=O)Nc2ccccc2)n1,0,-9,8,-24,6,-19,·,
Cc1cc2ncn(-c3ncccc3[N+](=O)[O-])c2cc1C,3,-1,76*,-5,3,1,-21,
COc1ccc(/C=C/C(=O)Nc2cccc(S(=O)(=O)NC3=NCCCCC3)c2)cc1OC,2,-1,3,8,8,-9,·,
Cc1cccc(OCC(=O)NCC(=O)N/N=C/c2ccccc2)c1,1,25,69*,10,0,-2,50*,Diaphorase 10uM=41;Diaph ctr 30uM=41
O=C(CCCNC(=O)c1ccc(Cl)cc1)Nc1ccc(Br)cc1,-3,21,-1,-7,-9,-6,·,
CCCS(=O)(=O)NC(=O)C1(C)CCN(C(=O)c2cc(C(C)(C)C)nn2C)C1 (stereo unspecified),·,·,·,·,·,3,·,
O=[N+]([O-])c1cc(Br)cc(/C=N/n2cnnc2)c1O,-4,18,-25,46,11,23,·,
COc1cnn(-c2ccccc2)c(=O)c1SCc1ccc(Cl)cc1Cl,-3,11,66*,29,-2,4,-3,
CC1(OC(=O)C2CCCC2)C(=O)C=C2C=C(c3ccsc3)N(C(CO)CO)C=C2C1=O (stereo unspecified),14,-13,66*,-17,-11,-15,7,
CNc1nc(Cl)nc2ncn(C)c12,·,·,-7,-4,-7,-6,·,
Cc1nnc(N/N=C\c2ccc(-c3ccccc3[N+](=O)[O-])o2)n1N,·,·,82*,14,-13,-7,38,
Cc1ccc(NC(=O)c2cc3ccccc3o2)cc1Cl,1,5,100*,-4,5,-11,18,
COCCOCCn1c(/C=C/c2ccccc2)nc2ccccc21,0,11,63*,-1,-12,-12,40,
Cn1c2ccccc2c(=O)c2cc(C#Cc3cccc(N)c3)ccc21,-1,11,62*,19,13,6,21,
CCN(CC)c1ccc(NC(=O)CCS(=O)(=O)c2ccc(Br)cc2)c(C)c1,-4,-19,12,15,3,2,·,
CNc1nc(-c2ccccc2)[n+](-c2ccc(C)cc2)s1,·,·,108*,41,13,3,107*,Diaphorase 10uM=-25;Diaph ctr 30uM=-13
Cc1cc(Cl)ccc1OCCCC(=O)N/N=C/c1cccc([N+](=O)[O-])c1,-5,30,112*,-1,-7,3,94*,Diaphorase 10uM=81*;Diaph ctr 30uM=57*
Cc1cc(CN(C)C(=O)CC2C(=O)NCCN2Cc2ccc(F)c(F)c2)on1 (stereo unspecified),-3,-24,1,4,1,4,·,
CCCCN(CCCC)C(=O)c1sc2nc(N3CCOCC3)c3c(c2c1N)CCCC3,5,4,71*,7,6,12,-6,
COc1ccc(S(=O)(=O)N2CCC(C(=O)NCCCn3ccnc3)CC2)cc1C,-3,9,-3,12,7,5,·,
O=C(c1cc(-c2ccccc2)nn1-c1ccccc1)N1CCN(S(=O)(=O)c2c(F)cccc2F)CC1,0,6,6,22,9,5,·,
Nc1[nH]c(=O)[nH]c(=O)c1N=Cc1ccccc1,·,·,131*,-4,-11,-14,98*,Diaphorase 10uM=16;Diaph ctr 30uM=3
SMILES,APJ ag,APJ antag,PfG6PD inh,CCR6 antagonist,B2AR ag,CXCR6 block,PfG6PD confirm,others
CNC(=O)CN1C(=O)c2cccc3cccc1c23,-3,-5,-6,-3,-2,-9,·,
CC1(OC(=O)C2CCCC2)C(=O)C=C2C=C(c3ccsc3)N(CCc3ccccn3)C=C2C1=O (stereo unspecified),8,-85,70*,-4,-3,-16,39,
Cc1cc(C)c(C)c(S(=O)(=O)Nc2ccc3cn[nH]c3c2)c1C,1,-3,92*,-33,-2,2,13,
O=C(N/N=C(\c1ccccc1)c1cccnc1)c1ccc(O)cc1,-3,1,-6,12,1,1,·,
COc1ccccc1-n1c(SCC(=O)O)nc2c(sc(=S)n2-c2ccc(C)c(C)c2)c1=O,1,3,30,6,1,13,·,
COc1cccc2c1nc(C)c1cc(C)oc12,2,-1,-17,-3,-6,6,·,
CC(=O)N1CCc2c(sc(NC(=O)c3ccc([N+](=O)[O-])o3)c2C#N)C1,·,·,60*,45,10,23,13,
CCC(CO)Oc1cc(NCc2ccccc2)c2ncn(C(C)C)c2c1 (stereo unspecified),-2,2,9,20,-3,-9,·,
O=C(CCCOc1ccc(Cl)cc1Cl)N/N=C/c1ccc(Cl)cc1,2,-1,62*,-14,-4,-11,21,
O=C(CN1C(=O)NC2(CCOc3ccccc32)C1=O)Nc1ccc(Br)cc1F (stereo unspecified),-2,6,8,7,12,8,·,
CC1C/C(=C/c2ccccn2)C(=O)/C(=C/c2ccccn2)C1 (stereo unspecified),-5,16,23,37,17,23,·,
N#Cc1c(NC(=O)c2ccccc2Cl)n(Cc2ccccc2)c2nc3ccccc3nc12,·,·,9,5,-5,-1,·,
O=[N+]([O-])c1ccc(Oc2cccc3cccnc23)c([N+](=O)[O-])c1,1,-27,119*,9,-4,-12,95*,Diaphorase 10uM=85*;Diaph ctr 30uM=75*
O=C(C[C@@H]1C/C=C/CC[C@@H](Cc2ccc(F)cc2)C(=O)OC[C@H](Cc2ccccc2)NC1=O)N[C@H](CO)Cc1ccccc1,-4,10,-4,-9,6,-4,·,
